We go through two compounds from ChEMBL document CHEMBL3627646, “Synthesis and biological activity of amino acid derivatives of avarone and its model compound” (Bioorg Med Chem, 2015).

In brackets after ≈: the same amount, converted by molar mass. Activity calls are given as the source filed them.

One data set has as its system Aspergillus brasiliensis. Briefly: Antifungal activity against Aspergillus brasiliensis ATCC 16404 after 24 hrs by microbroth double dilution method. The data set is classed as functional. The following applies: ATCC 16404, 24 h. For orientation: Broth dilution looks for growth in wells or tubes with falling amounts of substance.
For the compound `CSCC[C@H](NC1=CC(=O)C=C(C[C@]2(C)[C@@H](C)CC[C@]3(C)C(C)=CCC[C@@H]23)C1=O)C(=O)O`, the MIC was 341 µM (≈ 157 µg/mL).

The next data set has as its system A549. Briefly: Cytotoxicity against human A549 cells assessed as cell survival after 72 hrs by MTT assay. The data set is classed as functional, cell-based. The following applies: A549, 72 h. Summed up:
(§1)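 Cells seeded (HeLa 2000, MDA-MB-453 3000, others 5000 per well), treated 24 h later (K562 after 2 h). Five double-diluted final concentrations, 200–12.5 μM, from 10 mM DMSO stocks, in RPMI-1640 with 10% FBS, pH 7.2, 72 h. MTT 4 h at 37 °C, SDS added, A570 read next day. Survival relative to medium control; IC50 from survival curves; triplicate; cisplatin positive control.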
In general terms: Formazan colour is commonly taken as a measure of viable cells.
Consider `CSCC[C@H](NC1=CC(=O)C=C(C[C@]2(C)[C@@H](C)CC[C@]3(C)C(C)=CCC[C@@H]23)C1=O)C(=O)O`, for which the IC50 amounted to 47.3 µM.

The next data set concerns Micrococcus flavus. Briefly: Antibacterial activity against Micrococcus flavus ATCC 10240 after 24 hrs by microbroth double dilution method. The data set is classed as functional. The note with it: ATCC 10240, 24 h. Summed up:
(§2)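 Microbroth double dilution in Mueller Hinton broth; compound stock 10 mg/mL in DMSO serially halved across rows. Wells inoculated with 10 μL culture at 10^6 cells/mL, incubated 37 °C for 24 h. Amikacin row as positive control, DMSO row as negative control. MIC taken as lowest concentration inhibiting bacterial growth.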
Consider `CSCC[C@H](NC1=CC(=O)C=C(C[C@]2(C)[C@@H](C)CC[C@]3(C)C(C)=CCC[C@@H]23)C1=O)C(=O)O`, for which the MIC was 170 µM (≈ 77.9 µg/mL).

The test system of another data set is Pseudomonas aeruginosa. Briefly: Antibacterial activity against Pseudomonas aeruginosa ATCC 9027 after 24 hrs by microbroth double dilution method. The data set is classed as functional. The following applies: ATCC 9027, 24 h. Summed up: as §2
In turn, `CSCC[C@H](NC1=CC(=O)C=C(C[C@]2(C)[C@@H](C)CC[C@]3(C)C(C)=CCC[C@@H]23)C1=O)C(=O)O` displayed an MIC of 170 µM (≈ 77.9 µg/mL).

The subject of the next data set is Proteus hauseri. Briefly: Antibacterial activity against Proteus hauseri ATCC 13315 after 24 hrs by microbroth double dilution method. The data set is classed as functional. The note with it: ATCC 13315, 24 h. Put shortly:
as §2
`CSCC[C@H](NC1=CC(=O)C=C(C[C@]2(C)[C@@H](C)CC[C@]3(C)C(C)=CCC[C@@H]23)C1=O)C(=O)O`: the MIC came to 341 µM (≈ 157 µg/mL).

Another data set concerns MRC5. Briefly: Cytotoxicity against human MRC5 cells assessed as cell survival after 72 hrs by MTT assay. The data set is classed as cell-based. The following applies: MRC5, 72 h. Summed up:
as §1
Regarding `CSCC[C@H](NC1=CC(=O)C=C(C[C@]2(C)[C@@H](C)CC[C@]3(C)C(C)=CCC[C@@H]23)C1=O)C(=O)O`, the IC50 is over 200 µM.

Another data set relates to HeLa. Briefly: Cytotoxicity against human HeLa cells assessed as cell survival after 72 hrs by MTT assay.
Details: not given
The class given is functional, cell-based. Put shortly: as §1
Consider `CSCC[C@H](NC1=CC(=O)C=C(C[C@]2(C)[C@@H](C)CC[C@]3(C)C(C)=CCC[C@@H]23)C1=O)C(=O)O`, for which the IC50 amounted to 13.9 µM.

The next data set deals with HeLa. Briefly: Cell cycle arrest in human HeLa cells assessed as accumulation at G2/M phase at IC50 after 24 hrs using propidium iodide staining by cytofluorometric analysis. The data set is classed as functional, cell-based.
Details: not given
Summed up: (§3)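 Trypsinized, fixed in ice-cold 70% ethanol then held at −20 °C at least one week. Treated with RNase 100 µg/mL at 37 °C 30 min, stained with PI 40 µg/mL at least 30 min. Flow cytometry on ≥10,000 cells.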
Turning to `CSCC[C@H](NC1=CC(=O)C=C(C[C@]2(C)[C@@H](C)CC[C@]3(C)C(C)=CCC[C@@H]23)C1=O)C(=O)O`, the outcome was Active.

For a further data set, the system named is K562. Briefly: Cytotoxicity against human K562 cells assessed as cell survival after 72 hrs by MTT assay. The data set is classed as functional, cell-based. The note with it: K562, 72 h. Put shortly:
as §1
As to `CSCC[C@H](NC1=CC(=O)C=C(C[C@]2(C)[C@@H](C)CC[C@]3(C)C(C)=CCC[C@@H]23)C1=O)C(=O)O`, the IC50 was 13.6 µM.

In a further data set the test system is Clostridium sporogenes. Briefly: Antibacterial activity against Clostridium sporogenes ATCC 19404 after 24 hrs by microbroth double dilution method. The class given is functional. The following applies: ATCC 19404, 24 h. Summed up:
as §2
Compound `CSCC[C@H](NC1=CC(=O)C=C(C[C@]2(C)[C@@H](C)CC[C@]3(C)C(C)=CCC[C@@H]23)C1=O)C(=O)O` had an MIC of 170 µM (≈ 77.9 µg/mL).

The test system of a further data set is Micrococcus luteus. Briefly: Antibacterial activity against Micrococcus luteus ATCC 4698 after 24 hrs by microbroth double dilution method. The class given is functional. The following applies: ATCC 4698, 24 h. Summed up: as §2
In turn, `CSCC[C@H](NC1=CC(=O)C=C(C[C@]2(C)[C@@H](C)CC[C@]3(C)C(C)=CCC[C@@H]23)C1=O)C(=O)O` registered an MIC of 42.4 µM (≈ 19.5 µg/mL).

In another data set the test system is MDA-MB-453. Briefly: Cytotoxicity against human MDA-MB-453 cells assessed as cell survival after 72 hrs by MTT assay. The data set is classed as functional, cell-based. The following applies: MDA-MB-453, 72 h. Summed up:
as §1
Consider `CSCC[C@H](NC1=CC(=O)C=C(C[C@]2(C)[C@@H](C)CC[C@]3(C)C(C)=CCC[C@@H]23)C1=O)C(=O)O`, for which the IC50 was 25.6 µM.

The next data set relates to HeLa. Briefly: Cell cycle arrest in human HeLa cells assessed as accumulation at G2/M phase at 2 time IC50 after 24 hrs using propidium iodide staining by cytofluorometric analysis. The class given is functional, cell-based.
Details: not given
Put shortly: as §3
As to `CSCC[C@H](NC1=CC(=O)C=C(C[C@]2(C)[C@@H](C)CC[C@]3(C)C(C)=CCC[C@@H]23)C1=O)C(=O)O`, the outcome was Active.

Another data set relates to Kocuria rhizophila. Briefly: Antibacterial activity against Kocuria rhizophila ATCC 9341 after 24 hrs by microbroth double dilution method. The note with it: ATCC 9341, 24 h. The data set is classed as functional. Put shortly:
as §2
As for `CSCC[C@H](NC1=CC(=O)C=C(C[C@]2(C)[C@@H](C)CC[C@]3(C)C(C)=CCC[C@@H]23)C1=O)C(=O)O`, 1360 µM (≈ 625 µg/mL) was the least that counted as inhibitory (MIC).

In the next data set the test system is Artemia salina. Briefly: Cytotoxicity in Brine shrimp assessed as nauplii mortality after 24 hrs. The data set is classed as organism-based. The note with it: in vivo. Put shortly: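 Artemia salina eggs hatched in aerated tap water with dried yeast at 18–20 °C under illumination for 48 h, and freshly hatched nauplii were used. Compounds in DMSO (0.01–1 mg) were added to 950 µL artificial seawater containing 10–20 nauplii, with 5% final DMSO. After 24 h under illumination at room temperature, dead and surviving nauplii were counted and statistically analysed.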
With `CSCC[C@H](NC1=CC(=O)C=C(C[C@]2(C)[C@@H](C)CC[C@]3(C)C(C)=CCC[C@@H]23)C1=O)C(=O)O`, the LC50 stood at 147.7 ppm.

The subject of the next data set is Candida albicans. Briefly: Antifungal activity against Candida albicans ATCC 10231 after 24 hrs by microbroth double dilution method. The data set is classed as functional. The note with it: ATCC 10231, 24 h.
The compound `CSCC[C@H](NC1=CC(=O)C=C(C[C@]2(C)[C@@H](C)CC[C@]3(C)C(C)=CCC[C@@H]23)C1=O)C(=O)O` yielded an MIC of under 2.67 µM.

A further data set has as its system Staphylococcus aureus. Briefly: Antibacterial activity against Staphylococcus aureus ATCC 6538 after 24 hrs by microbroth double dilution method. The class given is functional. The following applies: ATCC 6538, 24 h. Summed up: as §2
With `CSCC[C@H](NC1=CC(=O)C=C(C[C@]2(C)[C@@H](C)CC[C@]3(C)C(C)=CCC[C@@H]23)C1=O)C(=O)O`, the MIC was determined as 42.4 µM (≈ 19.5 µg/mL). This counts as double-digit micromolar.

A further data set deals with Bacillus subtilis. Briefly: Antibacterial activity against Bacillus subtilis ATCC 6633 after 24 hrs by microbroth double dilution method. The data set is classed as functional. The following applies: ATCC 6633, 24 h. Summed up:
as §2
`CSCC[C@H](NC1=CC(=O)C=C(C[C@]2(C)[C@@H](C)CC[C@]3(C)C(C)=CCC[C@@H]23)C1=O)C(=O)O` had an MIC of 170 µM (≈ 77.9 µg/mL).

The subject of another data set is MRC5. Briefly: Cytotoxicity against human MRC5 cells.
Details: not given
The data set is classed as cell-based.
Regarding `CC1=CCC[C@H]2[C@](C)(CC3=CC(=O)C(N[C@@H](CC(C)C)C(=O)O)=CC3=O)[C@@H](C)CC[C@]12C`, the IC50 is over 100 µM.

A further data set concerns Escherichia coli. Briefly: Antibacterial activity against Escherichia coli ATCC 25922 after 24 hrs by microbroth double dilution method. The data set is classed as functional. The note with it: ATCC 25922, 24 h. Put shortly:
as §2
As to `CSCC[C@H](NC1=CC(=O)C=C(C[C@]2(C)[C@@H](C)CC[C@]3(C)C(C)=CCC[C@@H]23)C1=O)C(=O)O`, the MIC is 42.4 µM (≈ 19.5 µg/mL).

A further data set deals with Salmonella enterica. Briefly: Antibacterial activity against Salmonella enterica ATCC 13076 after 24 hrs by microbroth double dilution method. The following applies: ATCC 13076, 24 h. The class given is functional. Put shortly:
as §2
`CSCC[C@H](NC1=CC(=O)C=C(C[C@]2(C)[C@@H](C)CC[C@]3(C)C(C)=CCC[C@@H]23)C1=O)C(=O)O`: the MIC was found to be 170 µM (≈ 77.9 µg/mL).

Test system in another data set: not listed separately
Briefly: Cytotoxicity against human Fem-X cells assessed as cell survival after 72 hrs by MTT assay. The data set is classed as functional, cell-based.
Details: not given
Put shortly:
as §1
With `CSCC[C@H](NC1=CC(=O)C=C(C[C@]2(C)[C@@H](C)CC[C@]3(C)C(C)=CCC[C@@H]23)C1=O)C(=O)O`, the IC50 came to 19.4 µM.

The test system of a further data set is Saccharomyces cerevisiae. Briefly: Antifungal activity against Saccharomyces cerevisiae ATCC 9763 after 24 hrs by microbroth double dilution method. The data set is classed as functional. The note with it: ATCC 9763, 24 h.
The compound `CSCC[C@H](NC1=CC(=O)C=C(C[C@]2(C)[C@@H](C)CC[C@]3(C)C(C)=CCC[C@@H]23)C1=O)C(=O)O` came in with an MIC of 87.8 µM (≈ 40.3 µg/mL). In other words, the double-digit micromolar range.

The term MIC denotes the smallest concentration in the dilution series that meets the test's criterion for growth inhibition. Broadly, the IC50 is the concentration needed to halve the response being measured. What is called LC50 is the concentration that kills 50% of the test population.
